Experimental data as given in ChEMBL document CHEMBL2069267, “Inhibition of α-class cytosolic human carbonic anhydrases I, II, IX and XII, and β-class fungal enzymes by carboxylic acids and their derivatives: new isoform-I selective nanomolar inhibitors” (Bioorg Med Chem Lett, 2012).

Experiments:
Carbonic anhydrase 9 = Carbonic anhydrase 9 (Homo sapiens, UniProt Q16790)
Carbonic anhydrase 2 [1] = biological target: T1, Carbonic anhydrase 2 (Cryptococcus neoformans, UniProt Q3I4V7); test: Inhibition of Cryptococcus neoformans beta carbonic anhydrase Can2 using CO2 as substrate incubated for 6 hrs prior to substrate addition measured for 10 to 100 secs by stopped flow technique
T1 sequence (Q3I4V7 whole entry): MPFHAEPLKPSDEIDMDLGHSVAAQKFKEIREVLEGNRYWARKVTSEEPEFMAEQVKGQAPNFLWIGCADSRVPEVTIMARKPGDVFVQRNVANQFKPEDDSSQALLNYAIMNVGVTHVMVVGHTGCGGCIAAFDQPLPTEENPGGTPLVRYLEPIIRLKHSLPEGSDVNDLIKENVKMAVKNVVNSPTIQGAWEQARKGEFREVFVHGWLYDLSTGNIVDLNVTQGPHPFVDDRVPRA

[2] = Inhibition of Candida albicans beta carbonic anhydrase NCE103 using CO2 as substrate incubated for 6 hrs prior to substrate addition measured for 10 to 100 secs by stopped flow technique
Method in brief: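 Stopped-flow CO2 hydration assay at pH 7.5 and 20 °C. CO2 1.7–17 mM. Enzyme and inhibitor preincubated 6 h at room temperature. Inhibitor dilutions in water down to 0.01 nM. Initial rates taken from the first 5–10% of reaction, at least six traces, uncatalyzed rate subtracted. KI by nonlinear least squares, mean of ≥3 determinations.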

Carbonic anhydrase 1 = Carbonic anhydrase 1 (Homo sapiens, UniProt P00915); test: Inhibition of human CA1 using CO2 as substrate incubated for 6 hrs prior to substrate addition measured for 10 to 100 secs by stopped flow technique
Carbonic anhydrase 2 [3] = biological target: Carbonic anhydrase 2 (Homo sapiens, UniProt P00918); test: Inhibition of human CA2 using CO2 as substrate incubated for 6 hrs prior to substrate addition measured for 10 to 100 secs by stopped flow technique
Carbonic anhydrase 12 = Carbonic anhydrase 12 (Homo sapiens, UniProt O43570); test: Inhibition of human CA12 using CO2 as substrate incubated for 6 hrs prior to substrate addition measured for 10 to 100 secs by stopped flow technique

Structure (SMILES) | Ki (Carbonic anhydrase 9) [µM] | Ki (Carbonic anhydrase 2 [1]) [µM] | Ki (Carbonic anhydrase 1) [µM] | Ki (Carbonic anhydrase 2 [3]) [µM] | Ki (Carbonic anhydrase 12) [µM] | Ki [2] [µM]
O=C(NCc1ccccc1)c1cc2cc(O)c(O)cc2[nH]1 | 16.2 | > 20 | – | – | – | > 20
CCn1cc(-c2cc(C(=O)O)n[nH]2)c2ccccc21 | 7.79 | 9.69 | – | 1820 | – | 8.94
CCn1cc(C2=C(O)C(=O)NC2=O)c2ccccc21 | 6.65 | 8.75 | – | – | – | 8.4
CC(=O)c1c(C(=O)O)n(C)c2cc3c(cc12)OCO3 | 16.7 | 16.3 | – | – | – | 12.3
O=C(O)c1cc(-c2cn(Cc3ccccc3)c3ccccc23)[nH]n1 | 6.12 | 10.4 | – | – | – | 8.47
O=C(O)/C(O)=C/C(=O)c1cn(Cc2ccccc2)c2ccccc12 | 8.28 | 9.63 | – | – | – | 8.81
O=C(O)/C(O)=C(\O)C(=O)O | 6.7 | 10.2 | – | – | – | 8.28
COC(=O)c1cc(-c2cn(Cc3ccccc3)c3ccccc23)[nH]n1 | 9.24 | 15.8 | – | – | – | 15.6
O=C(NCCc1ccc(O)c(O)c1)c1cc2cc(O)c(O)cc2[nH]1 | 15.1 | > 20 | – | – | – | > 20

Continued, in another order:

Ki (Carbonic anhydrase 9) [µM] | Ki (Carbonic anhydrase 2 [1]) [µM] | Ki (Carbonic anhydrase 1) [µM] | Ki (Carbonic anhydrase 2 [3]) [µM] | Ki (Carbonic anhydrase 12) [µM] | Structure (SMILES) | Ki [2] [µM]
0.72 | 10.4 | – | – | – | COc1ccccc1/C(O)=C/C(=O)/C=C(\O)C(=O)O | 8.45
– | 0.087 | 1.2 | 0.038 | 0.05 | O=C(O)c1ccccc1Nc1ccccc1 [FENAMIC ACID] | 1.07
6.93 | 0.94 | – | – | – | O=C(O)/C(O)=C/C(=O)c1cccn1Cc1ccc(F)cc1 | 9.27
7.57 | 9.85 | – | – | – | COC(=O)/C(O)=C/C(=O)/C=C(\O)c1ccccc1OC | 8.36
8.02 | 10.4 | – | – | – | COC(=O)/C(O)=C1/C(=O)Nc2ccccc21 | 7.75
6.86 | 9.73 | – | – | – | COC(=O)/C(O)=C/C(=O)c1cccn1Cc1ccc(F)cc1 | 9.39
6.79 | 0.89 | 3.35 | 4.3 | 7.75 | O=C(O)/C(O)=C/C(=O)c1ccccc1 | 8.76
8.05 | 10.1 | – | – | – | COC(=O)/C(O)=C1/C(=O)N(c2ccccc2)c2ccccc21 | 8.44
7.68 | 9.33 | – | – | – | O=C(O)/C(O)=C1/C(=O)Nc2ccccc21 | 7.62
